Test results from ChEMBL document CHEMBL2069242, “Structure and activity relationship in the (S)-N-chroman-3-ylcarboxamide series of voltage-gated sodium channel blockers” (Bioorg Med Chem Lett, 2012).
Converted amounts (≈) assume the structure as drawn. The source made the active and inactive calls. The rule behind the calls is not given here.

Columns and labels:
Rattus norvegicus [1] = assay: Antinociceptive activity in formalin-challenged Sprague-Dawley rat assessed as latency in paw licking during phase 1 at 49 umol/kg, po administered 3 hrs prior to formalin-challenge measured up to 5 mins post formalin challenge relative to control; assay type: functional
In short: (§1)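 Sprague–Dawley rats (n = 9/group) were dosed by oral gavage 3 h before formalin, at 0, 19, 49 and 99 µmol/kg, as a nanosuspension in 1% PVP K30/0.2% SDS. Formalin was 100 µL of 2.0% injected s.c. into the dorsal left hind paw. Paw-licking time was scored over 35 min: phase 1 at 0–5 min, phase 2 at 15–35 min. Results were given as % of vehicle, with total plasma concentration as mean SD. Statistics were one-way ANOVA, then unpaired one-tailed t-test.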

[2] = Solubility of the compound; assay type: physicochemical
Liver microsomes [3] = assay: Intrinsic clearance in human liver microsomes assessed per ug of protein; assay type: ADME, Microsome
[4] = Half life in Sprague-Dawley rat at 3 umol/kg, iv; assay type: ADME, organism-based; details: in vivo
In short: (§2)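 Rat pharmacokinetics used fasted male Sprague–Dawley rats, three animals per administration route per compound. The intravenous dose was 3 µmol/kg, with a separate oral arm.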

Plasma = assay: Plasma concentration in formalin-challenged Sprague-Dawley rat at 49 umol/kg, po administered 3 hrs prior to formalin-challenge measured up to 5 mins post formalin challenge; assay type: ADME, organism-based; details: in vivo; in short: as §1
[5] = Clearance in Sprague-Dawley rat at 3 umol/kg, iv; assay type: ADME, organism-based; details: in vivo; in short: as §2
[6] = Oral bioavailability in Sprague-Dawley rat at 10 umol/kg; assay type: ADME, organism-based; details: in vivo; in short: as §2
Homo sapiens = species on record: Homo sapiens; assay: Displacement of [3H]nitrobenzylthioinosine from adenosine transporter at 10 uM
[7] = Volume of distribution at steady state in Sprague-Dawley rat at 3 umol/kg, iv; assay type: ADME, organism-based; details: in vivo, read-out: Vdss; in short: as §2
[8] = Displacement of [3H]nitrobenzylthioinosine from adenosine transporter; parameters: species or system Homo sapiens
Cannabinoid receptor 1 [9] = target: T1, Cannabinoid receptor 1 (Homo sapiens, UniProt P21554); assay: Displacement of [3H]SR141716A from CB1 receptor at 10 uM
T1 sequence (P21554 whole entry): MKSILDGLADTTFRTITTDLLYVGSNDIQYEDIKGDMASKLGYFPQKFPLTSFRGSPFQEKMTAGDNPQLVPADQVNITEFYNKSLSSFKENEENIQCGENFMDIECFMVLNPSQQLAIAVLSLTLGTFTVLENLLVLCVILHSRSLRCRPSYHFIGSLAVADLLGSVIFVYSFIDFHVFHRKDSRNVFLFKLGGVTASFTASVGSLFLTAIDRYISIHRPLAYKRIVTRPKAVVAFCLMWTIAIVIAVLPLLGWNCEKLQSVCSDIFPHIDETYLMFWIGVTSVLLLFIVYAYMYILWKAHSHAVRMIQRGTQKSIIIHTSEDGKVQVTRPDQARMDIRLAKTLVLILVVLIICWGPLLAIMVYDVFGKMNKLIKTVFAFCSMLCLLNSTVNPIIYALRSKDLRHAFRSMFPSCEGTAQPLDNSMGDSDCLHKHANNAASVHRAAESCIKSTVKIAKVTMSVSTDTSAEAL

[10] = target: Sodium channel protein type 9 subunit alpha (Homo sapiens, UniProt Q15858); assay: Inhibition of human NaV1.7 expressed in HEK293 cells by whole-cell voltage clamp assay; assay type: cell-based
Chain of Sodium channel protein type 9 subunit alpha (Q15858 whole entry): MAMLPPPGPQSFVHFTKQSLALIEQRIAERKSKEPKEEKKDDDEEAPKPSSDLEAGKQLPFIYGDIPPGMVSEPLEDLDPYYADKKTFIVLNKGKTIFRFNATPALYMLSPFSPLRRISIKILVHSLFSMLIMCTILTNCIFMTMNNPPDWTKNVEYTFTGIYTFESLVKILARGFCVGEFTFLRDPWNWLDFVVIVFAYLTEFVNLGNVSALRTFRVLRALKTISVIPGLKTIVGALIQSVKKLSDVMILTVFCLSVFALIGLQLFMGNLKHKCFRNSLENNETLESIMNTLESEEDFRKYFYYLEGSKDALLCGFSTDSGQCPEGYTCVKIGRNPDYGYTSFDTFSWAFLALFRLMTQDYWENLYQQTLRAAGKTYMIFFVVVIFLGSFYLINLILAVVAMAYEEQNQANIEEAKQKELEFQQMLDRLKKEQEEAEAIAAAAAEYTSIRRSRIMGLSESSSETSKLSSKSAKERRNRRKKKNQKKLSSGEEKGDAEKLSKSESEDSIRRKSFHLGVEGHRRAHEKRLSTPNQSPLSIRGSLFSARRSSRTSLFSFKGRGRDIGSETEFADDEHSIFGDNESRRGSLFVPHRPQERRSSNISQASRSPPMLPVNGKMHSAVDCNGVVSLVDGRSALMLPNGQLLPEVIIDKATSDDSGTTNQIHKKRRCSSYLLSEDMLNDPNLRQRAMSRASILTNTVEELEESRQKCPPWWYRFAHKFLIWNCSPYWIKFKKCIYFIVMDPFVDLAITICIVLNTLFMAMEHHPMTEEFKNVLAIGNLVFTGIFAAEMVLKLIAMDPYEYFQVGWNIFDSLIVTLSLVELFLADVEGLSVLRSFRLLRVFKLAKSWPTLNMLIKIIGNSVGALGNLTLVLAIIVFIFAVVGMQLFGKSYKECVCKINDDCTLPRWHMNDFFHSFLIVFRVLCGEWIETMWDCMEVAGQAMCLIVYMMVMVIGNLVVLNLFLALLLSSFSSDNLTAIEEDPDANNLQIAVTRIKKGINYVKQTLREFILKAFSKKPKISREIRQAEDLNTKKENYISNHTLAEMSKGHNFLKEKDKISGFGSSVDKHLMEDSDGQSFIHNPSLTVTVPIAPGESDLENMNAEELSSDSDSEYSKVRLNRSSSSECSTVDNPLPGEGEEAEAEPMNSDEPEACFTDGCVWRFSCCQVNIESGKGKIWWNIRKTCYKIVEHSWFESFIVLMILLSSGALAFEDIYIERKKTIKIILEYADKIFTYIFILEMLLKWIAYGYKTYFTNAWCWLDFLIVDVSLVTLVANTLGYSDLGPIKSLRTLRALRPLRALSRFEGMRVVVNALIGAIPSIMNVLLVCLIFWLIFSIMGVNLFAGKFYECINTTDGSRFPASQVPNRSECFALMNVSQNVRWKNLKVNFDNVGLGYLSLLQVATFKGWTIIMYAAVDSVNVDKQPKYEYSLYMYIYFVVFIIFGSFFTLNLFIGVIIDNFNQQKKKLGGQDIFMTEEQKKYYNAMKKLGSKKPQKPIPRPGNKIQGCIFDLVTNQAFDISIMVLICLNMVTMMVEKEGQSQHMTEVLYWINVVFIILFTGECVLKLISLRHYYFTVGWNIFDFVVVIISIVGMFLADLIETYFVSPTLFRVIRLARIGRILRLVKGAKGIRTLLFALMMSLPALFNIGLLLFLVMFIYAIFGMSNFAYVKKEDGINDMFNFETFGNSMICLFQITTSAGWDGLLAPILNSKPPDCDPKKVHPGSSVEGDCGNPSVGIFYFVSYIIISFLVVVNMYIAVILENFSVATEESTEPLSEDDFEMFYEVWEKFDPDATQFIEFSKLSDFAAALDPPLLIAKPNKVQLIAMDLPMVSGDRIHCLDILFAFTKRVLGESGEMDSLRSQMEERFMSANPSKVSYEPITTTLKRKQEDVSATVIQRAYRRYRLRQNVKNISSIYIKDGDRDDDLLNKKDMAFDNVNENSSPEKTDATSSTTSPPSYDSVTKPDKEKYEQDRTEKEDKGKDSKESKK
In short: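 Human NaV1.7 α-subunit stably expressed in HEK293 cells. Currents were recorded by perforated whole-cell automated planar patch clamp (IonWorks Quattro) in D-PBS external solution with 5.5 mM glucose. Cells were held at −65 mV, and a train of eight 30 ms steps to −20 mV at 3 Hz was applied. Half-log serial dilutions were made in DMSO, giving 0.3% DMSO in the recording solution.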

[11] = Cmax in Sprague-Dawley rat at 10 umol/kg, po; assay type: ADME, organism-based; parameters: dose 10 umol/kg, route oral; details: in vivo; in short: as §2
Liver microsomes [12] = assay: Intrinsic clearance in rat liver microsomes assessed per ug of protein; assay type: ADME, Microsome
[13] = target: Voltage-gated inwardly rectifying potassium channel KCNH2 (Homo sapiens, UniProt Q12809); assay: Inhibition of human ERG expressed in CHO cells by IonWorks HT assay; assay type: cell-based
Cannabinoid receptor 1 [14] = target: T1, Cannabinoid receptor 1; assay: Agonist activity at CB1 receptor by [35gammaS]GTP incorporation assay; assay type: functional
[15] = target: Sodium channel protein type 5 subunit alpha (Homo sapiens, UniProt Q14524); assay: Inhibition of human NaV1.5 expressed in CHO cells by IonWorks assay; assay type: cell-based
Chain of Sodium channel protein type 5 subunit alpha (Q14524 whole entry): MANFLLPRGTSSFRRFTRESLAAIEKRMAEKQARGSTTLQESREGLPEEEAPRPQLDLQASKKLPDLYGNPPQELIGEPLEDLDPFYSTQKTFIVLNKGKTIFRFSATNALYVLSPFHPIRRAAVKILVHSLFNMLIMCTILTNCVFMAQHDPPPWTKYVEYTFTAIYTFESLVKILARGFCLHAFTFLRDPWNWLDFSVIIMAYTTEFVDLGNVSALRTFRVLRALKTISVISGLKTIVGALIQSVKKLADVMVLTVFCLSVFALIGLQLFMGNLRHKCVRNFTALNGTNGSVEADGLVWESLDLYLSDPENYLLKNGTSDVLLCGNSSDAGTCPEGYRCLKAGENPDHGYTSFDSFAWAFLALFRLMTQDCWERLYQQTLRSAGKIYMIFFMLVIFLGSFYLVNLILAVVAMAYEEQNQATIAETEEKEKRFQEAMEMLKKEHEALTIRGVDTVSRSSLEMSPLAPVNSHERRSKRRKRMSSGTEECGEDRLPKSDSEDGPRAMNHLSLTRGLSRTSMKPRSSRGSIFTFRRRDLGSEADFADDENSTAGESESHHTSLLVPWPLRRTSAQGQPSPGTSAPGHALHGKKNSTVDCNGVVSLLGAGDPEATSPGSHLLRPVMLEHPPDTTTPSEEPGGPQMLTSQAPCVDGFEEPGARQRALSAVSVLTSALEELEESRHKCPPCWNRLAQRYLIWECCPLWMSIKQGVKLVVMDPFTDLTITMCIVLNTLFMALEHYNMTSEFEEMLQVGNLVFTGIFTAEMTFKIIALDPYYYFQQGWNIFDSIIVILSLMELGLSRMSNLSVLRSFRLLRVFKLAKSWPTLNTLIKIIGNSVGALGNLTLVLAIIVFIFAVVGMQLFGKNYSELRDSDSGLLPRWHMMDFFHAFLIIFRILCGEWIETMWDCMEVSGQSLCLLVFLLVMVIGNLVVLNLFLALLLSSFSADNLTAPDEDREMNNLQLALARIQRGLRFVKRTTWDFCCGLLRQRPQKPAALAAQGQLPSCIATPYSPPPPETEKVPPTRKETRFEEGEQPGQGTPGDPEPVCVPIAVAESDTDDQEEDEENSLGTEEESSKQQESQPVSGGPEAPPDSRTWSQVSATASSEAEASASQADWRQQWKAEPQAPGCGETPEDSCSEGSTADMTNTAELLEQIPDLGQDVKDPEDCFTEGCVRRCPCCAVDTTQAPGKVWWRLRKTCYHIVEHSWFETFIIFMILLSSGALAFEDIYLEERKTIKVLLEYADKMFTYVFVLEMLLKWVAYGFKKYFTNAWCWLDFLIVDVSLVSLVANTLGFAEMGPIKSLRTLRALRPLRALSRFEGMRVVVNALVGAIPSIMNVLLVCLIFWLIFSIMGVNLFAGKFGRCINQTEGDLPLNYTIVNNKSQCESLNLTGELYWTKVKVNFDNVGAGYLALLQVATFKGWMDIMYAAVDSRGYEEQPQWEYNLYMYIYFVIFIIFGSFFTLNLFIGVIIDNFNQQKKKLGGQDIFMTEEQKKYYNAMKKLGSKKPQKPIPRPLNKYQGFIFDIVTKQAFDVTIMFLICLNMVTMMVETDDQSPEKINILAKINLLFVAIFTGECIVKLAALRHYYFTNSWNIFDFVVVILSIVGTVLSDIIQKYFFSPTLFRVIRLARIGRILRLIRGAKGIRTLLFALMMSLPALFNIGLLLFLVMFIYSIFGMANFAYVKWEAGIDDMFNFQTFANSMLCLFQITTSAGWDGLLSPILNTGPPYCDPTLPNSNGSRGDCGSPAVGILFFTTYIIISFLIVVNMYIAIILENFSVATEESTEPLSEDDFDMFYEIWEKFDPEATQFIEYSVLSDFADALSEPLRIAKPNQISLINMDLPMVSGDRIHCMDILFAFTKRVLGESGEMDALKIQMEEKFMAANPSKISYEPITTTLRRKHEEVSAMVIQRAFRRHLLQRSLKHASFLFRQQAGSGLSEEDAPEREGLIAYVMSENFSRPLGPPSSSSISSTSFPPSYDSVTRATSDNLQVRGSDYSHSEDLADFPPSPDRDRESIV

[16] = target: T2, C-C chemokine receptor type 1 (Homo sapiens) (UniProt P32246); assay: Increase in [125I]MIP-1alpha binding to CCR1 at 10 uM
T2 sequence (whole entry): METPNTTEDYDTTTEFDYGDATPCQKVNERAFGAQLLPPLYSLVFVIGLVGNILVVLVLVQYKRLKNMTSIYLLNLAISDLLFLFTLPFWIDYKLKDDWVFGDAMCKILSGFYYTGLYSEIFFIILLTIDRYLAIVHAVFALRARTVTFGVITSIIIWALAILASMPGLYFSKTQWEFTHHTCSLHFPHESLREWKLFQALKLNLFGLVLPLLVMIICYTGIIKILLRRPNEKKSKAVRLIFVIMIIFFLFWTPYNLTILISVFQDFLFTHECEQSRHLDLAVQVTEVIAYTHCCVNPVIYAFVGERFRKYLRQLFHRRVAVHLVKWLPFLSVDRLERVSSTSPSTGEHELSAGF

Rattus norvegicus [17] = assay: Dose normalized AUC in Sprague-Dawley rat at 3 umol/kg, iv; assay type: ADME, organism-based; details: in vivo; in short: as §2
Rattus norvegicus [18] = assay: Dose normalized AUC in Sprague-Dawley rat at 10 umol/kg, po; assay type: ADME, organism-based; details: in vivo; in short: as §2
[19] = Half life in Sprague-Dawley rat at 10 umol/kg, po; assay type: ADME, organism-based; details: in vivo; in short: as §2
Cannabinoid receptor 1 [20] = target: T1, Cannabinoid receptor 1; assay: Displacement of [3H]SR141716A from CB1 receptor
[21] = Tmax in Sprague-Dawley rat at 10 umol/kg, po; assay type: ADME, organism-based; details: in vivo; in short: as §2
[22] = target: 5-hydroxytryptamine receptor 1B (Homo sapiens) (UniProt P28222); assay: Activity at 5HT1B receptor
Chain of 5-hydroxytryptamine receptor 1B (Homo sapiens) (P28222 whole entry): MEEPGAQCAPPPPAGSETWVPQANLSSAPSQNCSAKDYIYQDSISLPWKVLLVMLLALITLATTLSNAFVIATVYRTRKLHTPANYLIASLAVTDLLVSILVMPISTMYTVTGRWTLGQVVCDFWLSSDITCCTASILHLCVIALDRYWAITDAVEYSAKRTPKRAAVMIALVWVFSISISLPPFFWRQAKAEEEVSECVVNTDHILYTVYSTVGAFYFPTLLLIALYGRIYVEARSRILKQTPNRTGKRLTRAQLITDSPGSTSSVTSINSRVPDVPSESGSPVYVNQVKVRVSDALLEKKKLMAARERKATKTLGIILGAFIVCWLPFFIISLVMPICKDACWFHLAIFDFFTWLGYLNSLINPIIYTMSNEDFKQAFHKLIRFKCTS

Rattus norvegicus [23] = assay: Antinociceptive activity in formalin-challenged Sprague-Dawley rat assessed as latency in paw licking during phase 2 at […], po administered 3 hrs prior to formalin-challenge measured up to 15 to 35 mins post formalin challenge; assay type: functional, organism-based; in short: as §1
[24] = target: T3, 5-hydroxytryptamine receptor 1A (Homo sapiens) (UniProt P08908); assay: Activity at 5HT1A receptor
T3 sequence (whole entry): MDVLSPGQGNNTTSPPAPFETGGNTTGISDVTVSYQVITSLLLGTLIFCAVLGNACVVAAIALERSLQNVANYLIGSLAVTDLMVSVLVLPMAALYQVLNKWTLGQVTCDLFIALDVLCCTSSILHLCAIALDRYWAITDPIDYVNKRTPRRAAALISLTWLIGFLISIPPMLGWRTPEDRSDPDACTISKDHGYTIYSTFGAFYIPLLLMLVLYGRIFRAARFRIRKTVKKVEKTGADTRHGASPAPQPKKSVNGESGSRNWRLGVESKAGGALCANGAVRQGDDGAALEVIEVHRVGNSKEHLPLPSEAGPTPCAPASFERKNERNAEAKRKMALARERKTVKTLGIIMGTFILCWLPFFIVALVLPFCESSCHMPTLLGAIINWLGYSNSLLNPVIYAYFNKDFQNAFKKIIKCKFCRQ

Rattus norvegicus [25] = assay: Antinociceptive activity in po dosed formalin-challenged Sprague-Dawley rat assessed as latency in paw licking during phase 1 administered 3 hrs prior to formalin-challenge measured up to 5 mins post formalin challenge; assay type: functional, organism-based; in short: as §1

solubility [2]: 34 µM (≈ 16.1 µg/mL)
CLint (Liver microsomes [3]): < 10 µL/min/mg
half-life [4]: 2.2 h
concentration (Plasma): 5000 nM
clearance [5]: 25 mL/min/kg
bioavailability [6]: 44%
inhibition (Homo sapiens): 66%
Vd [7]: 4.2 L/kg
IC50 [8]: 1.8 µM
inhibition (Cannabinoid receptor 1 [9]): 55%
IC50 [10]: 0.0794 µM
Cmax [11]: 300 nM
CLint (Liver microsomes [12]): < 10 µL/min/mg
Activity (Cannabinoid receptor 1 [14]): inactive
Activity [16]: 127%
AUC/dose (Rattus norvegicus [17]): 0.6 kg·h/L
AUC/dose (Rattus norvegicus [18]): 0.3 kg·h/L
half-life [19]: 4.8 h
IC50 (Cannabinoid receptor 1 [20]): 5 µM
Tmax [21]: 2.5 h
Activity [22]: inactive
Activity [24]: inactive
Structure (SMILES): COc1cnc(-c2cccc3c2C[C@H](NC(=O)c2ccc(COCC(F)(F)F)nc2)CO3)cn1
Activity (Rattus norvegicus [1]): 66%
IC50 [13]: 12.6 µM
IC50 [15]: 12.6 µM
Activity (Rattus norvegicus [23]): inactive
Activity (Rattus norvegicus [25]): Dose-dependent effect
